Results pooled from the literature.
Lines come from different studies, so protocols differ.
Adora2a: Adenosine receptor A2a (Adora2a, Rattus norvegicus, UniProt P30543)
AGTR2: Type-2 angiotensin II receptor (AGTR2, Homo sapiens, UniProt P50052)
Urease: Urease (Canavalia ensiformis, UniProt P07374)

target | assay | setting | Ki [µM] | SMILES
Adora2a | ligand displacement, radioligand | cell membranes | 0.429 | N#Cc1c(N)nc(SCC(N)=O)c(C#N)c1-c1ccc2c(c1)OCO2
AGTR2 | ligand displacement in cells, radioligand | – | 16 | CCc1ccc(C(=O)N[C@H](C(=O)O)C(C)CC)cc1C(=O)N(C)Cc1ccccc1 (stereo in doubt)
Adora2a | ligand displacement, radioligand | cell membranes | 0.751 | N#Cc1c(N)nc(SCC(N)=O)c(C#N)c1-c1cccc(O)c1
AGTR2 | ligand displacement in cells, radioligand | – | 4.4 | CCc1ccc(C(=O)N[C@H](C(=O)O)C(C)CC)cc1C(=O)N(Cc1ccccc1)Cc1ccccc1 (stereo in doubt)
Adora2a | ligand displacement, radioligand | cell membranes | 0.338 | N#Cc1c(N)nc(SCC(N)=O)c(C#N)c1-c1ccc(O)cc1
Adora2a | ligand displacement, radioligand | cell membranes | 0.371 | CCCCn1c(=O)c2[nH]c(C34CC5CC(CC3C5)C4)nc2n(CCCO)c1=O
Prostaglandin E2 receptor EP1 subtype (PTGER1, Homo sapiens, UniProt P34995) | cell-free assay | – | 2.25 | CCCC[C@H](NC(=O)[C@H](C)c1c(C)[nH]c2ccc(O)cc12)c1ncc(-c2cc3ccccc3nc2OC)[nH]1
Urease | enzyme activity, inhibitor | – | 18.1 | CC(=O)NO
AGTR2 | ligand displacement in cells, radioligand | – | 22 | CCC(C)[C@H](NC(=O)c1cccc(C(=O)N(CC)CC)c1)C(=O)O (stereo in doubt)
Adora2a | ligand displacement, radioligand | cell membranes | 1.06 | N#Cc1c(N)nc2sc(C(N)=O)c(N)c2c1-c1ccc2c(c1)OCO2
Adora2a | ligand displacement, radioligand | cell membranes | 0.3 | CCCCN1CCCn2c1nc1c2c(=O)n(CCC)c(=O)n1CCC
AGTR2 | ligand displacement in cells, radioligand | – | 35 | CCC(C)[C@H](NC(=O)c1ccc(C(=O)N(Cc2ccccc2)Cc2ccccc2)cc1)C(=O)O (stereo in doubt)
Sodium-dependent serotonin transporter (SLC6A4, Homo sapiens, UniProt P31645) | ligand displacement, radioligand | – | 0.58 | CCc1nc2cc(OCCCCN3CCC(c4cccc(Cl)c4Cl)CC3)ccc2s1
Adora2a | ligand displacement, radioligand | cell membranes | 0.561 | COc1ccc(-c2c(C#N)c(N)nc3sc(C(N)=O)c(N)c23)cc1
Adora2a | ligand displacement, radioligand | cell membranes | 2.62 | C=CCN1CCCn2c1nc1c2c(=O)n(C)c(=O)n1C
Adora2a | ligand displacement, radioligand | cell membranes | 0.0483 | COc1cccc(-c2c(C#N)c(N)nc(SCc3cccc(C)n3)c2C#N)c1
Adora2a | ligand displacement, radioligand | cell membranes | 7.4 | C#CCN1CCCn2c1nc1c2c(=O)n(C)c(=O)n1C
AGTR2 | ligand displacement in cells, radioligand | – | 7.6 | CCC(C)[C@H](NC(=O)c1ccc(C)c(C(=O)N(C)Cc2ccccc2)c1)C(=O)O (stereo in doubt)
Adora2a | ligand displacement, radioligand | cell membranes | 4.64 | CCC(C)N1CCCn2c1nc1c2c(=O)n(C)c(=O)n1C (stereo not shown)
Urease | enzyme activity, inhibitor | – | 2.25 | Oc1ccccc1OCc1nn2c(-c3cccc(Br)c3)nnc2s1
AGTR2 | ligand displacement in cells, radioligand | – | 11 | CCC(C)[C@H](NC(=O)c1cccc(C(=O)N(CC)Cc2ccccc2)c1)C(=O)O (stereo in doubt)
Adora2a | ligand displacement, radioligand | cell membranes | 5.37 | CC(C)CC(C)N1CCCn2c1nc1c2c(=O)n(C)c(=O)n1C (stereo not shown)
D(1A) dopamine receptor (DRD1, Homo sapiens, UniProt P21728) | cell-free assay, radioligand | – | 1.62 | COc1ccccc1N1CCN(CCCCN2CCc3ccccc3C2=O)CC1
AGTR2 | ligand displacement in cells, radioligand | – | 8.3 | CCc1ccc(C(=O)N[C@H](C(=O)O)C(C)CC)cc1C(=O)N(CC)Cc1ccccc1 (stereo in doubt)
Adora2a | ligand displacement, radioligand | cell membranes | 2.65 | CCN1CCCn2c1nc1c2c(=O)n(C)c(=O)n1C
